A selection: hits, their analogues and other compounds. The true share with any hit is near 1.9%.
MBD2 DNA inh: inhibitors of human MBD2 binding to methylated oligonucleotide. Q9UBB5. 370,000 compounds, 0.31% hits. inhibition, % at 4.4 µM. TR-FRET; in the data active = inhibition above about 13%
LEDGF integ inh: blocks HIV-1 LEDGF/p75-dependent DNA integration | TR-FRET IN-LEDGF/p75 DNA integration, Eu/Cy5 | AID 743269 | 370,000 compounds, 0.64% hits | inhibition, % at 3.7 µM;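 active = inhibition above the screen-wide mean plus 3 SD, cut at about 13% in these data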;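 note: signal is the Cy5 over europium emission ratio at 671 and 618 nm; 0% = plate median of compound wells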
DDE Tn6 FP inh: disrupts Tn6 cyclic peptide binding to fibrin D-Dimer-E complex; AID 720509; P02675; 370,000 compounds, 0.21% hits; Fibrin DD(E) TRITC-Tn6 fluorescence polarization displacement; inhibition, % at 8.3 µM;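 active = inhibition above a per-campaign cutoff: mean of compounds within control limits plus 3 SD, cut at about 15% in these data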;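 note: 0% = median of all compound wells on the plate and 100% = blocking peptide control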
UHRF1 binding: blocks human UHRF1 binding to methylated DNA | inhibition, % at 4.4 µM | AID 687016 | 370,000 compounds, 0.75% hits | UHRF1 binding to methylated oligo, TR-FRET | Q96T88; in the data active = inhibition above about 21%;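 note: UHRF1 SRA domain binding a hemimethylated CpG hairpin DNA probe; 0% = median of test compound wells and 100% = reference inhibitor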
Target sequence (Q96T88 whole entry, looked up, the tested form may be a part): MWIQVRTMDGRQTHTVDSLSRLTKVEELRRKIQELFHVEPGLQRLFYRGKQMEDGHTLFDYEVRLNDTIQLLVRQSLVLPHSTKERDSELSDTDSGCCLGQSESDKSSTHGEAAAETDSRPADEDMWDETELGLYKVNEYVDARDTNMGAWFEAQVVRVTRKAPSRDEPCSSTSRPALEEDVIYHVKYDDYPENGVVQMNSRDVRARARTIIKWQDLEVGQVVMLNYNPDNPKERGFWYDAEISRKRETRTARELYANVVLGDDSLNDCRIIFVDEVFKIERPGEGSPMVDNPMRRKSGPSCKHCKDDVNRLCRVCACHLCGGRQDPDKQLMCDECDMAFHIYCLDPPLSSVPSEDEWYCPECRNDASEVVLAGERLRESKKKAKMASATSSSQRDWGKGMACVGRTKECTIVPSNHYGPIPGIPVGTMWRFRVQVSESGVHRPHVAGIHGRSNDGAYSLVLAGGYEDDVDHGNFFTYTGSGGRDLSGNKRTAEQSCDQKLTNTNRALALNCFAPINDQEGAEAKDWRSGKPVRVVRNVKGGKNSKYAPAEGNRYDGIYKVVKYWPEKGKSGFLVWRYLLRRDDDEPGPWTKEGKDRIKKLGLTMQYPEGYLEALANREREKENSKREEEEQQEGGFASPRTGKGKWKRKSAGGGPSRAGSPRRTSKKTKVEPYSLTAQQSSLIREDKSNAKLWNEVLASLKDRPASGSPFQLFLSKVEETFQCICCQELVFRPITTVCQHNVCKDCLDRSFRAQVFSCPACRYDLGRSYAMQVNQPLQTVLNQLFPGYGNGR
Tn7 DDE FP: inhibitors of Tn7 peptide binding to human fibrin DD(E) | P02675 | FP displacement of FITC-Tn7 peptide from fibrin DD(E); 0% = median of compound wells per plate | AID 720508 | 370,000 compounds, 0.13% hits | inhibition, % at 8.3 µM;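 active = inhibition above the mean of compounds falling within the control limits plus 3 SD of them, cut at about 14% in these data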;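 note: 0% = plate median of compound wells and 100% = 10 µM Aha-Tn7 peptide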
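Assay system: human fibrin DD(E) protein / Input: 2 µM fibrin DD(E) / Benchmarks: high control of 10 µM Aha-Tn7 peptide / Measured by: fluorescence polarization of the labelled Tn7 tracer / Medium: Tris buffer with calcium and detergent, pH 7.8 / Timing: 10 min compound pre-incubation, 3 h probe incubation at room temperature / Repeats: one replicate per compound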
TDP2 absorb: TDP2 (human) inhibition, absorbance primary screen. AID 720702. recombinant TDP2, T5PNP hydrolysis, p-nitrophenol absorbance 415 nm. O95551. inhibition, % at 12.8 µM. 370,000 compounds, 0.34% hits;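 active = inhibition above the mean of all tested compounds plus 3 SD, set per campaign, cut at about 25% in these data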;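 note: 0% = DMSO with enzyme and 100% = buffer with substrate but no TDP2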
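Incubation: 2 h at 37 °C; Test system: recombinant human TDP2; Quantity: enzyme 120 nM; Read-out basis: percent inhibition; Medium: 50 mM Tris-HCl pH 7.5 with Mg2+, KCl, DTT, BSA; Repeats: single replicate; Compound: 12.8 µM single point, 1% DMSO; Signal: epi absorbance; Reagent: 5 mM T5PNP chromogenic substrate; Benchmarks: no-enzyme high, DMSO-plus-enzyme low.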
Numbers without * were called inactive.

SMILES	MBD2 DNA inh	LEDGF integ inh	DDE Tn6 FP inh	UHRF1 binding	Tn7 DDE FP	TDP2 absorb
Brc1ccc(-c2nc3ccccc3s2)s1	-1	0	-5	-3	3	-9
CC(=O)NN1C(=O)c2ccccc2NC1c1ccccc1F (centres undefined)	2	-4	-6	63*	6	0
COc1ccc(S(=O)(=O)Nc2ccc3c(c2)C(=O)N([C@H](C)CO)C[C@H](C)[C@H](CN(C)C(=O)Nc2ccc(F)cc2)OCCCC[C@@H](C)O3)cc1	3	0	10	1	-5	-1
COC(=O)C1=C(C)N(Cc2cccc(C(F)(F)F)c2)C(=NCc2ccc3c(c2)OCO3)NC1c1ccccc1C(F)(F)F (centres undefined)	3	-2	10	0	1	-1
CC(C)N(CC#CCC(O)(c1ccccc1)C1CCCC1)CCO (centres undefined)	11	2	-4	28*	-1	-1
CS(=O)(=O)N1CCc2cc(C(=O)N3CCN(c4ccccc4F)CC3)ccc21	5	4	0	23*	-3	-5
Cc1ccc(S(=O)(=O)N2C[C@H]3C(=O)C[C@@H](c4ccccc4F)N(S(=O)(=O)c4ccc(C)cc4)[C@H]3C[C@H]2c2ccccc2F)cc1	5	-4	-8	2	2	-6
CC(C)OC(=O)c1cccnc1N1CCN(c2ccc(F)cc2)CC1	8	2	0	23*	4	-5
CCCCCCCCCC[n+]1cccc2c3ccccc3ccc21	2	-5	1	-1	-5	-12
CCOC(=O)c1c(C)[nH]c(C)c1C(=O)CSc1nc2ccccc2c(=O)n1-c1ccccc1C	11	3	9	21*	-3	8
[C-]#[N+][C@H](O[C@@H]1O[C@H](CO)[C@@H](O)[C@H](O)[C@H]1O)c1ccccc1	-2	-5	7	-1	3	0
Cc1ccc(S(=O)(=O)N2C[C@]3(O)C[C@@H]4C(=O)N(c5ccccc5)C(=O)[C@@H]4C[C@]3(OC(=O)NCc3ccccc3)C2)cc1	9	1	4	23*	-5	10
O=S(=O)(c1ccc(F)cc1)N1CCC(c2nc3ccccc3o2)CC1	2	4	-5	0	3	2
CC(C)(C)c1ccc(S(=O)(=O)NNC(=O)C2CCN(Cc3cccc(F)c3)CC2)cc1	-3	-1	3	24*	3	-6
CCc1ccc(NC(=O)c2cnc3scc(C)n3c2=O)cc1	1	0	-2	46*	4	5
CC1CN(C(=O)c2cc3c(=O)n4ccccc4nc3n2C)CC(C)O1 (centres undefined)	0	-2	5	27*	-1	7
CCOC(=O)N1CCN(C(=O)c2ccc3nc4ccsc4c(=O)n3c2)CC1	-2	-4	-6	0	1	-1
COc1cc2cncc(Cc3ccccc3)c2cc1O	-2	-3	13	0	5	-2
CCCN(CCO)CCCc1ccccc1	1	89*	0	-1	-3	3
COc1c(C)cccc1C(=O)Nc1ccc(N2CCN(C(=O)c3ccccc3C)CC2)cc1	3	-3	-4	27*	2	-8
C=CCN1[C@@H](CC(C)C)COc2cccc(N3CCSCC3)c2S1(=O)=O	-1	-1	13	2	5	7
CC(C)C[C@@H](CNCC(=O)[C@H](Cc1ccccc1)NC(=O)c1[nH]cnc1C(=O)N[C@@H](C)CN)NC(=O)c1nc[nH]c1C(=O)N[C@@H](C)C(=O)O	9	-3	11	23*	1	2
Cc1ccc(Nc2nc(N)c3ccccc3n2)cc1Cl	-2	0	-9	38*	0	3
C=CC[C@@H]1NN2C(=O)[C@@H](C)[C@@H]3c4ccccc4C=NN3[C@@H]2c2ccccc21	0	0	-1	1	10	14
COc1ccc(Cn2cc(COC(=O)N3CCCC3)nn2)cc1	-2	2	9	3	-6	3
SMILES	MBD2 DNA inh	LEDGF integ inh	DDE Tn6 FP inh	UHRF1 binding	Tn7 DDE FP	TDP2 absorb
COc1cccc(C2/C(=C(/O)c3ccc(C)cc3)C(=O)C(=O)N2Cc2ccco2)c1 (centres undefined)	2	2	-4	29*	-2	-2
O=C(CSc1nnc(-c2cccnc2)n1Cc1ccco1)N1CCc2ccccc21	1	-2	-6	0	-1	6
Cc1c(C)n(C(=O)CSc2nc3ccccc3[nH]2)c2ccccc12	9	3	-9	47*	1	5
C[C@@H]1CN([C@H](C)CO)S(=O)(=O)c2ccc(C#CC3CCCC3)cc2O[C@H]1CN(C)C(=O)Cc1ccccc1	10	3	0	22*	-4	-5
CCCCCNC(=O)C(c1ccc(C(F)(F)F)cc1)n1c(=O)c(-c2ccco2)nc2ccccc21 (centres undefined)	8	10	-5	21*	4	15
O=C(C1=C(O)C(=O)N(CCCN2CCOCC2)C1c1ccc(Cl)cc1)c1cc2ccccc2o1 (centres undefined)	3	5	0	1	6	-6
N#Cc1cccc(NC(=O)OC2CC3CC2[C@H]2CCCCN2[C@H]3Cc2ccccc2)c1 (some centres undefined)	-6	1	3	7	10	-6
O=S(=O)(c1ccccc1)N1CCCc2nc(-c3ccccc3)ccc21	4	1	4	-2	-5	6
CN1CCCCC(NC(=O)c2ccc(Cl)cc2Cl)C1=O (centres undefined)	-2	4	5	-1	1	-4
CCOC(=O)Cn1cc(CN2C(C(=O)OC)CN(Cc3ccc(C)cc3)CCS2(=O)=O)nn1 (centres undefined)	-4	1	-10	14	4	0
CC(=O)NC(CC(=O)Nc1ccc(S(=O)(=O)N2CCCCC2)cc1)c1ccccc1 (centres undefined)	-4	-1	6	-1	8	4
CCOc1ccc(OCCCC(=O)N2CCN(S(=O)(=O)c3ccc(Cl)cc3)CC2)cc1	8	32*	3	0	2	1
CC1CN(Cc2c(O)ccc3c(=O)c(-c4ccccc4)coc23)CC(C)O1 (centres undefined)	-2	0	4	-1	-2	3
Cc1cccc2c(=O)c(C(=O)N3CCCCCC3)c[nH]c12	10	0	-4	23*	-3	10
COc1ccc(CC(=O)Oc2ccc(C)cc2Br)cc1OC	2	14*	4	1	-2	-12
O=C(C1CCN(S(=O)(=O)c2ccc3[nH]c(=O)oc3c2)CC1)N1CCCC1	2	4	2	8	-5	6
COCCn1c(-c2ccccc2)nc2oc3cc(OC)ccc3c(=O)c2c1=O	2	-2	1	1	2	-4
COC(=O)C[C@@H]1CC[C@H]2[C@@H](COc3ccc(NC(=O)Nc4ccccc4C)cc3C(=O)N2C)O1	-5	-2	-2	0	-1	4
O=C(NCc1ccccc1)C(c1ccco1)N1CCN(CCN2CCOCC2)CC1 (centres undefined)	1	-1	-1	1	3	-3
O=c1c2ccccc2nc(-c2ccccc2)n1O	4	-3	16*	0	10	-5
